ChEMBL document CHEMBL4811231, “Discovery and structural optimization of 3-O-β-chacotriosyl oleanane-type triterpenoids as potent entry inhibitors of SARS-CoV-2 virus infections” (Eur J Med Chem, 2021)

Assays:
[1] = Cytotoxicity against human 293T/ACE2 cells measured after 48 hrs by MTT assay; type: cell-based; details: 293t/ace2, 48 h
Procedure, shortened: (§1)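 MTT assay on monolayers of 293T-ACE2 or Vero-E6 cells. Cells were rinsed with PBS and exposed to compound for 48 h, then given 0.5 mg/mL MTT for 4 h at 37 °C. Formazan was dissolved in DMSO and absorbance read at 570 nm.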

[2] = Selectivity index, ratio of CC50 for cytotoxicity against human 293T/ACE2 cells to IC50 for SARS-CoV-2 spike glycoprotein S inhibition; type: toxicity, cell-based; details: read-out: Selectivity Index
[3] = test system: Vero E6; assay: Antiviral activity against SARS-CoV-2 Wuhan-HU-1 infection on African green monkey Vero E6 cells assessed by viral nucleoprotein expression at 0.55 to 15 uM measured after 48 hrs by DAPI staining based indirect immunoflourescence microscopy relative to control; type: functional, cell-based; details: Severe acute respiratory syndrome-related coronavirus, dose 0.55-15 µM
[4] = Antiviral activity against SARS-CoV-2 Wuhan-HU-1 preincubated for 1 hr with African green monkey VeroE6 cells assessed as inhibition of viral infection by measuring total RNA after 24 hrs by qPCR analysis; type: functional, cell-based, Vero E6; details: Severe acute respiratory syndrome-related coronavirus, Wuhan-HU-1, Vero C1008
[5] = test system: Vero C1008; assay: Cytotoxicity against African Green monkey Vero E6 cells measured after 48 hrs by MTT assay; type: cell-based; details: chlorocebus sabaeus, vero c1008, 48 h; procedure, shortened: as §1
[6] = Inhibition of SARS-CoV-2 spike glycoprotein S1 binding to human ACE2 receptor in co-transfected human HEK293T cells at 40 uM measured by Co-immunoprecipitation based Western blot assay; type: cell-based, Severe acute respiratory syndrome-related coronavirus
Procedure, shortened: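 293T cells were co-transfected with ACE2-Flag and SARS-S plasmids, and total protein was extracted after 48 h. Lysates were immunoprecipitated overnight with protein A Sepharose and anti-Flag antibody (mouse IgG as control). Proteins were run on 10% PAGE and blotted with anti-Flag and anti-SARS-CoV-S antibodies plus an HRP secondary.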

[7] = Binding affinity to SARS-CoV-2 spike glycoprotein S1 measured by Surface plasmon resonance; set-up: species or system Severe acute respiratory syndrome-related coronavirus
Procedure, shortened: (§2)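 Compound was immobilised on the chip by photo-crosslinking. Recombinant SARS-CoV-2 S-trimer, S1 or S2 protein was injected at a series of concentrations in PBST (0.1% Tween 20, pH 7.4) at 4 °C. Binding lasted 600 s and dissociation 360 s, at 0.5 µL/s. The chip was regenerated with glycine-HCl pH 2.0.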

[8] = Binding affinity to SARS-CoV-2 spike glycoprotein S2 measured by Surface plasmon resonance; set-up: species or system Severe acute respiratory syndrome-related coronavirus; procedure, shortened: as §2
[9] = test system: Vero E6; assay: Inhibition of SARS-CoV-2 spike glycoprotein S2 in human HEK293T cells transfected with pAAV-IRES-GFP-SARS-CoV-2 S assessed as inhibition of membrane fusion to african green monkey Vero E6 cells […] pretreated at 2.5 to 20 uM for 30 mins measured after 24 hrs by cell-cell fusion based fluorescence microscopy; details: Severe acute respiratory syndrome-related coronavirus, dose 2.5-20 µM
Procedure, shortened: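 Effector HEK-293T cells were transfected with pAAV-IRES-GFP-SARS-CoV-2 S, or with empty pAAV-IRES-GFP as vehicle. They were pretreated with compound for 30 min and overlaid on Vero-E6 target cells seeded 6 h earlier (20,000/well). After 24 h, three random fields were imaged by fluorescence microscopy.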

SMILES	CC50 [1]	selectivity ratio [2]	also measured
C[C@@H]1O[C@@H](O[C@H]2[C@H](O[C@H]3CC[C@]4(C)[C@H]5CC=C6[C@@H]7CC(C)(C)CC[C@]7(C(=O)NCc7ccccc7)CC[C@@]6(C)[C@]5(C)CC[C@H]4C3(C)C)O[C@H](CO)[C@@H](O[C@@H]3O[C@@H](C)[C@H](O)[C@@H](O)[C@H]3O)[C@@H]2O)[C@H](O)[C@H](O)[C@H]1O	> 100 µM	> 22.9	inhibition [3]: Dose-Dependent Effect; IC50 [4]: 0.97 µM; Activity [5]: Non-Toxic; Kd [6]: Active; Kd [7]: 3690 µM; Kd [8]: 2.16 µM; inhibition [9]: Dose-Dependent Effect
C[C@@H]1O[C@@H](O[C@H]2[C@H](O[C@H]3CC[C@]4(C)[C@H]5CC=C6[C@@H]7CC(C)(C)CC[C@]7(C(=O)NCc7ccccc7Cl)CC[C@@]6(C)[C@]5(C)CC[C@H]4C3(C)C)O[C@H](CO)[C@@H](O[C@@H]3O[C@@H](C)[C@H](O)[C@@H](O)[C@H]3O)[C@@H]2O)[C@H](O)[C@H](O)[C@H]1O	> 100 µM	> 15.8	–
COc1ccc(NC(=O)[C@]23CCC(C)(C)C[C@H]2C2=CC[C@@H]4[C@@]5(C)CC[C@H](O[C@@H]6O[C@H](CO)[C@@H](O[C@@H]7O[C@@H](C)[C@H](O)[C@@H](O)[C@H]7O)[C@H](O)[C@H]6O[C@@H]6O[C@@H](C)[C@H](O)[C@@H](O)[C@H]6O)C(C)(C)[C@@H]5CC[C@@]4(C)[C@]2(C)CC3)cc1	> 100 µM	> 10	–
C[C@@H]1O[C@@H](O[C@H]2[C@H](O[C@H]3CC[C@]4(C)[C@H]5CC=C6[C@@H]7CC(C)(C)CC[C@]7(C(=O)Nc7ccccc7)CC[C@@]6(C)[C@]5(C)CC[C@H]4C3(C)C)O[C@H](CO)[C@@H](O[C@@H]3O[C@@H](C)[C@H](O)[C@@H](O)[C@H]3O)[C@@H]2O)[C@H](O)[C@H](O)[C@H]1O	33.5 µM	1.85	–
C[C@@H]1O[C@@H](O[C@H]2[C@H](O[C@H]3CC[C@]4(C)[C@H]5CC=C6[C@@H]7CC(C)(C)CC[C@]7(C(=O)NCc7ccccc7F)CC[C@@]6(C)[C@]5(C)CC[C@H]4C3(C)C)O[C@H](CO)[C@@H](O[C@@H]3O[C@@H](C)[C@H](O)[C@@H](O)[C@H]3O)[C@@H]2O)[C@H](O)[C@H](O)[C@H]1O	> 100 µM	> 17.6	–
COc1ccccc1CNC(=O)[C@]12CCC(C)(C)C[C@H]1C1=CC[C@@H]3[C@@]4(C)CC[C@H](O[C@@H]5O[C@H](CO)[C@@H](O[C@@H]6O[C@@H](C)[C@H](O)[C@@H](O)[C@H]6O)[C@H](O)[C@H]5O[C@@H]5O[C@@H](C)[C@H](O)[C@@H](O)[C@H]5O)C(C)(C)[C@@H]4CC[C@@]3(C)[C@]1(C)CC2	33.4 µM	2	–
COc1ccccc1NC(=O)[C@]12CCC(C)(C)C[C@H]1C1=CC[C@@H]3[C@@]4(C)CC[C@H](O[C@@H]5O[C@H](CO)[C@@H](O[C@@H]6O[C@@H](C)[C@H](O)[C@@H](O)[C@H]6O)[C@H](O)[C@H]5O[C@@H]5O[C@@H](C)[C@H](O)[C@@H](O)[C@H]5O)C(C)(C)[C@@H]4CC[C@@]3(C)[C@]1(C)CC2	31.2 µM	5.64	–
C[C@@H]1O[C@@H](O[C@H]2[C@H](O[C@H]3CC[C@]4(C)[C@H]5CC=C6[C@@H]7CC(C)(C)CC[C@]7(C(=O)N(C)Cc7ccccc7)CC[C@@]6(C)[C@]5(C)CC[C@H]4C3(C)C)O[C@H](CO)[C@@H](O[C@@H]3O[C@@H](C)[C@H](O)[C@@H](O)[C@H]3O)[C@@H]2O)[C@H](O)[C@H](O)[C@H]1O	37.6 µM	4.84	–
O=C(/C=C/c1ccc(O)c2oc(-c3ccc(O)c(O)c3)cc12)O[C@H](Cc1ccc(O)c(O)c1)C(=O)O	> 100 µM	> 26	–
C[C@@H]1O[C@@H](O[C@H]2[C@H](O[C@H]3CC[C@]4(C)[C@H]5CC=C6[C@@H]7CC(C)(C)CC[C@]7(C(=O)NCc7cccs7)CC[C@@]6(C)[C@]5(C)CC[C@H]4C3(C)C)O[C@H](CO)[C@@H](O[C@@H]3O[C@@H](C)[C@H](O)[C@@H](O)[C@H]3O)[C@@H]2O)[C@H](O)[C@H](O)[C@H]1O	34.9 µM	5.92	–
COc1cccc(NC(=O)[C@]23CCC(C)(C)C[C@H]2C2=CC[C@@H]4[C@@]5(C)CC[C@H](O[C@@H]6O[C@H](CO)[C@@H](O[C@@H]7O[C@@H](C)[C@H](O)[C@@H](O)[C@H]7O)[C@H](O)[C@H]6O[C@@H]6O[C@@H](C)[C@H](O)[C@@H](O)[C@H]6O)C(C)(C)[C@@H]5CC[C@@]4(C)[C@]2(C)CC3)c1	> 100 µM	> 12	–
C[C@@H]1O[C@@H](O[C@H]2[C@H](O[C@H]3CC[C@]4(C)[C@H]5CC=C6[C@@H]7CC(C)(C)CC[C@]7(C(=O)NCc7ccccc7Br)CC[C@@]6(C)[C@]5(C)CC[C@H]4C3(C)C)O[C@H](CO)[C@@H](O[C@@H]3O[C@@H](C)[C@H](O)[C@@H](O)[C@H]3O)[C@@H]2O)[C@H](O)[C@H](O)[C@H]1O	> 100 µM	> 8.51	–
C[C@@H]1O[C@@H](O[C@H]2[C@H](O[C@H]3CC[C@]4(C)[C@H]5CC=C6[C@@H]7CC(C)(C)CC[C@]7(C(=O)OCc7ccccc7)CC[C@@]6(C)[C@]5(C)CC[C@H]4C3(C)C)O[C@H](CO)[C@@H](O[C@@H]3O[C@@H](C)[C@H](O)[C@@H](O)[C@H]3O)[C@@H]2O)[C@H](O)[C@H](O)[C@H]1O	21.6 µM	1.29	–
C[C@@H]1O[C@@H](O[C@H]2[C@H](O[C@H]3CC[C@]4(C)[C@H]5CC=C6[C@@H]7CC(C)(C)CC[C@]7(C(=O)Nc7ccccc7Cl)CC[C@@]6(C)[C@]5(C)CC[C@H]4C3(C)C)O[C@H](CO)[C@@H](O[C@@H]3O[C@@H](C)[C@H](O)[C@@H](O)[C@H]3O)[C@@H]2O)[C@H](O)[C@H](O)[C@H]1O	31.7 µM	5.06	–
C[C@@H]1O[C@@H](O[C@H]2[C@H](O[C@H]3CC[C@]4(C)[C@H]5CC=C6[C@@H]7CC(C)(C)CC[C@]7(C(=O)NCCc7ccccc7)CC[C@@]6(C)[C@]5(C)CC[C@H]4C3(C)C)O[C@H](CO)[C@@H](O[C@@H]3O[C@@H](C)[C@H](O)[C@@H](O)[C@H]3O)[C@@H]2O)[C@H](O)[C@H](O)[C@H]1O	> 100 µM	> 13.6	–
C[C@@H]1O[C@@H](O[C@H]2[C@H](O[C@H]3CC[C@]4(C)[C@H]5CC=C6[C@@H]7CC(C)(C)CC[C@]7(C(=O)NCCCc7ccccc7)CC[C@@]6(C)[C@]5(C)CC[C@H]4C3(C)C)O[C@H](CO)[C@@H](O[C@@H]3O[C@@H](C)[C@H](O)[C@@H](O)[C@H]3O)[C@@H]2O)[C@H](O)[C@H](O)[C@H]1O	> 100 µM	> 7.66	–
